From ChEMBL document CHEMBL3351295, “Rational design, synthesis and evaluation of chromone-indole and chromone-pyrazole based conjugates: identification of a lead for anti-inflammatory drug” (Eur J Med Chem, 2014)
pIC50: −log10 of the molar value. Activity calls are given as the source filed them. The rule behind the calls is not given here.

Experiments:
[1] = target: T1, Prostaglandin G/H synthase 1 (Ovis aries) (UniProt P05979); experiment: Inhibition of ovine COX-1 assessed as decrease in prostaglandin production using arachidonic acid as substrate at 1 uM incubated with enzyme for 10 mins prior to substrate challenge by enzyme immunoassay
T1 sequence (whole entry): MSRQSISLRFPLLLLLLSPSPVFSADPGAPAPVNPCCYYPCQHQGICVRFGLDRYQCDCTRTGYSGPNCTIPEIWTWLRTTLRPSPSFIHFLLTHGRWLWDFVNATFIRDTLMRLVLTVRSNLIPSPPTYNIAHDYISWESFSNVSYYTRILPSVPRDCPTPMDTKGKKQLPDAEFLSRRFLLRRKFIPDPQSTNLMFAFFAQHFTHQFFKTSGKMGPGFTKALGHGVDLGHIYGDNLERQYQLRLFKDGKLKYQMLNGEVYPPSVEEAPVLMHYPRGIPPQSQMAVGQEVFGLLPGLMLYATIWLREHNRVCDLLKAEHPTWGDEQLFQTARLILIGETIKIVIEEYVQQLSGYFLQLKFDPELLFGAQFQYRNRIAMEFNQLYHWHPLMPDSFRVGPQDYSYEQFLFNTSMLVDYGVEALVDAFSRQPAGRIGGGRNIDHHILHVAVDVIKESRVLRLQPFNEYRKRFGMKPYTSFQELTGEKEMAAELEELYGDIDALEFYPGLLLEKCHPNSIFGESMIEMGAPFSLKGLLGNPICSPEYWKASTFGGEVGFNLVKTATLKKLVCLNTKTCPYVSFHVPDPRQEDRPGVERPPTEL
Method in brief: (§1)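 Ovine COX-1 EIA kit run in triplicate. Compounds were at 10^-5 to 10^-8 M. Enzyme and compound were incubated 10 min at 37 °C, then arachidonic acid was added for 2 min. The reaction was stopped with 1 M HCl and reduced with stannous chloride. Prostaglandins were quantified by AChE-tracer competitive EIA (18 h at room temperature, Ellman's reagent, read at 420 nm) against a 100% activity control.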

[2] = target: Prostaglandin G/H synthase 1 (Homo sapiens) (UniProt P23219); experiment: Binding affinity to COX-1 (unknown origin) at 0.35 mM after 30 mins by [13C] NMR spectroscopy; details: in the assay text read “[1H] NMR” for “[13C] NMR”
Sequence of Prostaglandin G/H synthase 1 (Homo sapiens) (P23219 whole entry): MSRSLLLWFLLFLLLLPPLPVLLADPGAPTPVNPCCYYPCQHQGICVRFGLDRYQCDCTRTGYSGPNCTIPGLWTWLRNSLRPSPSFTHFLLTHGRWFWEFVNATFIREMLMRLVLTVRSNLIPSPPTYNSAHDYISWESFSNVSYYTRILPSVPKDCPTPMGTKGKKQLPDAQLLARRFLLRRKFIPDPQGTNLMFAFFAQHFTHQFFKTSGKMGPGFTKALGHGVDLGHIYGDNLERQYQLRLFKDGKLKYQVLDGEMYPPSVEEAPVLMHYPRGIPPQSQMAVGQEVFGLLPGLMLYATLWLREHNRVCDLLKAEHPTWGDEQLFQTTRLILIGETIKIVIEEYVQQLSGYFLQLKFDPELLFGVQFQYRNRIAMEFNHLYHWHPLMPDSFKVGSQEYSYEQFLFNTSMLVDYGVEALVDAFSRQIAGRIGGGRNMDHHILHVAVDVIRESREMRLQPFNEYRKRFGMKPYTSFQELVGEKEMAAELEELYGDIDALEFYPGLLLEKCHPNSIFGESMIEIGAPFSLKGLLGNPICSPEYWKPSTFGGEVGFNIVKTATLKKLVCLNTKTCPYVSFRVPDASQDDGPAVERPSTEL
Method in brief: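 Compound was 0.35 mM in DMSO-d6, with 12 (0.08 mM) COX-1 or COX-2 added. Samples were incubated at 37 °C and 1H NMR spectra were recorded every 30 min. D2O exchange was used to assign NH signals.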

[3] = target: T2, Prostaglandin G/H synthase 2 (Homo sapiens) (UniProt P35354)
T2 sequence (whole entry): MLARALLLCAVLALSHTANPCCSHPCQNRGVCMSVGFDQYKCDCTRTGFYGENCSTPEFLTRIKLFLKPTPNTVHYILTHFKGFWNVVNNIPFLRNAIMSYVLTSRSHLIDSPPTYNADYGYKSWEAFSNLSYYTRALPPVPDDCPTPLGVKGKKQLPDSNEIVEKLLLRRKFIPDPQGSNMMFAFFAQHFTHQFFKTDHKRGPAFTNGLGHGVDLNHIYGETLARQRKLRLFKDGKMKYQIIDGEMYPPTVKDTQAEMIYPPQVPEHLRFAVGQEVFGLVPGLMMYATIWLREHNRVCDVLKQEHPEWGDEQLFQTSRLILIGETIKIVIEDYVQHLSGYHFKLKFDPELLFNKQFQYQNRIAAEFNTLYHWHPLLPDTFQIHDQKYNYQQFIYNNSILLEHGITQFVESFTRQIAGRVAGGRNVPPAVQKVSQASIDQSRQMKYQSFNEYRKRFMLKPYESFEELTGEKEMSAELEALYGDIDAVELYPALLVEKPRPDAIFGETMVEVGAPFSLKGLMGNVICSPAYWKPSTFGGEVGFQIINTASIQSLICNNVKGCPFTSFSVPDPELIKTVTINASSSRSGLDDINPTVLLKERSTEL

[4] = target: T3, Prostaglandin G/H synthase 1 (Ovis aries, UniProt P05979); experiment: Inhibition of ovine COX-1 assessed as decrease in prostaglandin production using arachidonic acid as substrate incubated with enzyme for 10 mins prior to substrate challenge by enzyme immunoassay; method in brief: as §1
T3 sequence (P05979 whole entry): T1 sequence (whole entry)

[5] = tested on: Solanum tuberosum; experiment: Inhibition of potato 5-LOX assessed as decrease in leukotriene production using arachidonic acid as substrate at 10 uM by enzyme immunoassay
Method in brief: (§2)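 Potato 5-LOX assay in buffer with DMSO solvent control. Compounds were tested at final well concentrations of 10^-5 to 10^-8 M in duplicate. Reaction was started with arachidonic acid and the plate shaken 5 min. Chromogen was added to stop the reaction, followed by 30 min incubation and reading at 500 nm. Activity was compared with 100% initial-activity wells.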

[6] = tested on: Mus musculus; experiment: Analgesic activity in Swiss albino mouse assessed as decrease in capsaicin-induced paw lickings at 5 mg/kg, ip administered 30 mins before capsaicin injection; assay type: functional; details: route intraperitoneal
Method in brief: (§3)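 Capsaicin […] was injected into the plantar surface of the right hind paw. Swiss albino mice (25–35 g, either sex, groups of 6) were pretreated i.p. 30 min beforehand; saline 0.5 mL was the control. Time spent licking and twitching was recorded over 10 min. Results are mean ± SEM (n = 6), analysed by one-way ANOVA with Tukey's test.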

[7] = tested on: Solanum tuberosum; experiment: Inhibition of potato 5-LOX assessed as decrease in leukotriene production using arachidonic acid as substrate at 0.1 uM by enzyme immunoassay; method in brief: as §2
[8] = target: T1, Prostaglandin G/H synthase 1 (Ovis aries); experiment: Inhibition of ovine COX-1 assessed as decrease in prostaglandin production using arachidonic acid as substrate at 10 uM incubated with enzyme for 10 mins prior to substrate challenge by enzyme immunoassay; method in brief: as §1
[9] = target: T1, Prostaglandin G/H synthase 1 (Ovis aries); experiment: Inhibition of ovine COX-1 assessed as decrease in prostaglandin production using arachidonic acid as substrate at 0.1 uM incubated with enzyme for 10 mins prior to substrate challenge by enzyme immunoassay; method in brief: as §1
[10] = target: Prostaglandin G/H synthase 1 (Homo sapiens) (UniProt P23219)
[11] = tested on: Mus musculus; experiment: Analgesic activity in Swiss albino mouse assessed as decrease in capsaicin-induced paw lickings at 10 mg/kg, ip administered 30 mins before capsaicin injection; assay type: functional, organism-based; design: dose 10 mg/kg; method in brief: as §3
[12] = tested on: Solanum tuberosum; experiment: Inhibition of potato 5-LOX assessed as decrease in leukotriene production using arachidonic acid as substrate at 10 nM by enzyme immunoassay
[13] = tested on: Solanum tuberosum; experiment: Inhibition of potato 5-LOX assessed as decrease in leukotriene production using arachidonic acid as substrate at 1 uM by enzyme immunoassay
[14] = Inhibition of potato 5-LOX assessed as decrease in leukotriene production using arachidonic acid as substrate by enzyme immunoassay; design: species or system Solanum tuberosum; method in brief: as §2
[15] = tested on: Mus musculus; experiment: Analgesic activity in Swiss albino mouse assessed as decrease in capsaicin-induced paw lickings at 25 mg/kg, ip administered 30 mins before capsaicin injection; assay type: functional; details: route intraperitoneal; method in brief: as §3

SMILES	inhibition [1] [%]	Activity [2]	Ka [3] [×10⁴ /M]	pIC50 [4]	inhibition [5] [%]	inhibition in vivo at 5 mg/kg [6] [%]	inhibition [7] [%]	inhibition [8] [%]	inhibition [9] [%]	Ka [10] [×10⁴ /M]	inhibition [11]	inhibition [12] [%]	inhibition [13] [%]	pIC50 [14]	inhibition in vivo at 25 mg/kg [15] [%]
O=C1Nc2ccccc2/C1=C/c1coc2ccccc2c1=O	43	Active	0.75	5.87	74.1	76	22.4	51.6	35	0.29	Active				
CC(C)c1ccc2occ(/C=C3/C(=O)N(c4c(Cl)cccc4Cl)c4ccccc43)c(=O)c2c1	56			6.19			44.8	64.6	47			30.1	81	7.70	
O=C1/C(=C/c2coc3ccccc3c2=O)c2ccccc2N1c1c(Cl)cccc1Cl	75			8.33	8.62		20	80.3	63				15.5		
CCCCC/C=C\C/C=C\C/C=C\C/C=C\CCCC(=O)O			0.18							0.39					
O=C(O)Cc1ccccc1Nc1c(Cl)cccc1Cl [DICLOFENAC]															68
CC1=NN(c2cccc(Cl)c2)C(=O)/C1=C/c1coc2c([N+](=O)[O-])cc(F)cc2c1=O	18			< 5.00			22.4	27.9	15			8.62	46.5	5.13	
O=C1/C(=C/c2coc3ccc(Br)cc3c2=O)c2ccccc2N1c1c(Cl)cccc1Cl	60			6.20	50		37	80.3	44.4			25		5.00	
O=C1Nc2ccccc2/C1=C/c1coc2ccc(Br)cc2c1=O	30.4			5.17				40.5	20				77.6		
CC(=O)Oc1ccccc1C(=O)O			0.22							0.93					
